Measurements published in ChEMBL document CHEMBL1932980, “Structure-activity relationships of 2-amino-3-aroyl-4-[(4-arylpiperazin-1-yl)methyl]thiophenes. Part 2: Probing the influence of diverse substituents at the phenyl of the arylpiperazine moiety on allosteric enhancer activity at the A₁ adenosine receptor” (Bioorg Med Chem, 2012).

Key:
[1] = molecular target: T1, Adenosine receptor A1 (Homo sapiens) (UniProt P30542); assay: Allosteric enhancer activity at recombinant human A1 adenosine receptor expressed in CHO cells assessed as change in forskolin-induced cAMP production at 0.01 uM after 6 mins by radioimmunoassay; format: functional, cell-based
T1 sequence (whole entry): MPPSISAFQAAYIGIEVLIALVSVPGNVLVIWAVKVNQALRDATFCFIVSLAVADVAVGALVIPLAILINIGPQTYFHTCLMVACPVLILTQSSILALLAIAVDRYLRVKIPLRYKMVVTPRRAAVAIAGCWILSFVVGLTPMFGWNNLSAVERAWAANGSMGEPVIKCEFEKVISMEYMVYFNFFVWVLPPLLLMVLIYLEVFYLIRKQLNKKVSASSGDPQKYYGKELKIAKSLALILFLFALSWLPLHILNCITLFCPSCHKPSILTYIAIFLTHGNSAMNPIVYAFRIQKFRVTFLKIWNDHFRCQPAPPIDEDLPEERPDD
Outline: (§1)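 hA1CHO cells (about 8000 fmol/mg protein) thawed from low-passage stocks, grown in Ham's F-12 with 10% FBS and G-418, then plated 48 h. Test compound at 0.01, 0.1, 1 or 10 µM with CPA (0.05–0.1 nM) for 6 min at 36 °C. Stopped with HCl (final 50 mM). cAMP in acidified extracts measured by radioimmunoassay. Reference enhancer run in each experiment. Four experiments per concentration.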

[2] = molecular target: T1, Adenosine receptor A1 (Homo sapiens); assay: Allosteric enhancer activity at recombinant human A1 adenosine receptor expressed in CHO cells assessed as change in forskolin-induced cAMP production at 0.1 uM after 6 mins by radioimmunoassay; format: functional, cell-based; outline: as §1
[3] = molecular target: T1, Adenosine receptor A1 (Homo sapiens); assay: Allosteric enhancer activity at recombinant human A1 adenosine receptor expressed in CHO cells assessed as change in forskolin-induced cAMP production at 1 uM after 6 mins by radioimmunoassay; format: functional, cell-based; outline: as §1
[4] = molecular target: T1, Adenosine receptor A1 (Homo sapiens); assay: Allosteric enhancer activity at recombinant human A1 adenosine receptor expressed in CHO cells assessed as change in forskolin-induced cAMP production at 10 uM after 6 mins by radioimmunoassay; format: functional, cell-based; outline: as §1
[5] = molecular target: T1, Adenosine receptor A1 (Homo sapiens); assay: Displacement of [3H]DPCPX from recombinant human A1 adenosine receptor expressed in CHO cells at 10 uM after 120 mins by scintillation counting; format: cell-based
Outline: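 Membranes from hA1CHO cells incubated with 1 nM [3H]DPCPX in 50 mM Tris–HCl pH 7.4 at 25 °C for 120 min. Compound added from a 100-fold DMSO stock, so 1% DMSO final, also present in controls. Bound ligand separated on GF/B filters and counted by scintillation. Result given as % of control specific binding.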

[6] = molecular target: Adenosine receptor A2a (Homo sapiens) (UniProt P29274); assay: Displacement of [3H]ZM241385 from recombinant human A2A adenosine receptor expressed in CHO cells at 10 uM after 60 mins by scintillation counting; format: cell-based
Adenosine receptor A2a (Homo sapiens), sequence (P29274 whole entry): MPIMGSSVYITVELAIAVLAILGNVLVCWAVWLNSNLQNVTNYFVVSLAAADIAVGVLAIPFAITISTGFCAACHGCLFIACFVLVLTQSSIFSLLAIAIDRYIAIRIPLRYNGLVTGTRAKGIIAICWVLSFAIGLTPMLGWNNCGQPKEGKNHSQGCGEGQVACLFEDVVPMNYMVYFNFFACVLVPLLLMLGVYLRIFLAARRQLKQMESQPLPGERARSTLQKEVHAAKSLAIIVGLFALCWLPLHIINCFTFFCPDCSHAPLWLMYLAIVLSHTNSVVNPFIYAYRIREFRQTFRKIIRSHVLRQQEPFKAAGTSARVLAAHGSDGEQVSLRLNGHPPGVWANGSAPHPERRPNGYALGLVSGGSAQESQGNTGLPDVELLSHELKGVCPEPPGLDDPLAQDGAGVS
Outline: (§2)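 Membranes from hA2ACHO cells incubated with 1 nM [3H]ZM 241385 in 50 mM Tris–HCl, 10 mM MgCl2, pH 7.4 at 4 °C for 60 min. Compound added from a 100-fold DMSO stock, 1% DMSO final, also in controls. Separated by GF/B filtration and counted by scintillation. Result given as % of control specific binding.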

[7] = molecular target: T2, Adenosine receptor A3 (Homo sapiens) (UniProt P0DMS8); assay: Displacement of [3H]MRE3008F20 from recombinant human A3 adenosine receptor expressed in CHO cells at 10 uM after 120 mins by scintillation counting; format: cell-based
T2 sequence (whole entry): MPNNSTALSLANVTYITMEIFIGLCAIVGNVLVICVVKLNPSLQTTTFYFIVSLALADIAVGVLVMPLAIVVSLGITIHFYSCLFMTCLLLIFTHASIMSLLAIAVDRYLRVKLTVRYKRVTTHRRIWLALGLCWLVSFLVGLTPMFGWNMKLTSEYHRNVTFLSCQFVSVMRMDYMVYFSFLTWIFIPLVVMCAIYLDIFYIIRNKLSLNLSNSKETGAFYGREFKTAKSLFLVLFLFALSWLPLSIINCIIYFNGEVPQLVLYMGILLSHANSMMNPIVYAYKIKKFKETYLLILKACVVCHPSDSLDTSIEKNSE
Outline: as §2, with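 “from hA3CHO” for “from hA2ACHO”, “with 2” for “with 1”, “nM [3H]MRE 3008F20” for “nM [3H]ZM 241385”, “MgCl2, 1 mM EDTA,” for “MgCl2,”, “for 120” for “for 60”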

[8] = molecular target: T1, Adenosine receptor A1 (Homo sapiens); assay: Binding affinity to recombinant human A1 adenosine receptor allosteric site expressed in CHO cells assessed as [3H]CCPA Bmax shift at 10 uM after 90 mins relative to control; format: cell-based
Outline: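 Saturation binding of [3H]CCPA (0.05–20 nM) to hA1CHO membranes. Membranes pretreated with adenosine deaminase 3 UI/mL for 30 min at 37 °C. Run in triplicate, 90 min at 25 °C, in 50 mM Tris–HCl pH 7.4, with or without test compound at final 10 µM. Nonspecific binding taken with 1 µM R-PIA. Bmax fitted by LIGAND. Shift is the fold of Bmax increase over control.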

[9] = molecular target: T1, Adenosine receptor A1 (Homo sapiens); assay: Binding affinity to recombinant human A1 adenosine receptor allosteric site expressed in CHO cells assessed as [3H]DPCPX Bmax shift at 10 uM after 90 mins relative to control; format: cell-based
Outline: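 Saturation binding of [3H]DPCPX (0.05–20 nM) to hA1CHO membranes, run in triplicate, 90 min at 25 °C, in 50 mM Tris–HCl pH 7.4, with or without test compound at final 10 µM. Nonspecific binding taken with 1 µM DPCPX. KD and Bmax fitted by LIGAND. Shift is the fold of Bmax increase over control.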

[10] = molecular target: T1, Adenosine receptor A1 (Homo sapiens); assay: Binding affinity to recombinant human A1 adenosine receptor allosteric site expressed in CHO cells assessed as potentiation of CCPA-induced [3H]DPCPX displacement at 10 uM after 90 mins relative to control; format: cell-based
Outline: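 Competition of CCPA (0.01 nM–1 µM) against 1 nM [3H]DPCPX on hA1CHO membranes, run in triplicate, 90 min at 25 °C, in 50 mM Tris–HCl pH 7.4, with or without test compound at 10 µM. Nonspecific binding taken with 1 µM DPCPX. Ki by Cheng–Prusoff. Shift = Ki(CCPA)/Ki(CCPA + 10 µM compound).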

SMILES	Activity [1]	Activity [2]	Activity [3]	Activity [4]	inhibition [5]	inhibition [6]	inhibition [7]	fold change (FC) [8]	fold change (FC) [9]	fold change (FC) [10]
Nc1scc(CN2CCN(c3c(F)cccc3F)CC2)c1C(=O)c1ccc(Cl)cc1	-12%	-23%	-65%	-80%	1%	1%	4%	6.3	1.1	5
Nc1scc(CN2CCN(c3ccc([N+](=O)[O-])cc3)CC2)c1C(=O)c1ccc(Cl)cc1	-12%	-13%	-8.3%	-17%	1%	1%	2%	1.1	0.9	4.2
Nc1scc(CN2CCN(CCc3ccc(Cl)cc3)CC2)c1C(=O)c1ccc(Cl)cc1	1.2%	-3.1%	-32%	-76%	1%	0%	2%	3.1	1	3.4
Nc1scc(CN2CCN(C3CCCCCC3)CC2)c1C(=O)c1ccc(Cl)cc1	2.9%	13%	3.7%	-25%	0%	0%	0%	1.1	0.9	1.2
Nc1scc(CN2CCN(CC(=O)c3ccc(Cl)cc3)CC2)c1C(=O)c1ccc(Cl)cc1	-5%	1%	-25%	-62%	0%	1%	0%	1.4	0.9	1.4
Nc1scc(CN2CCN(c3c(Cl)cccc3Cl)CC2)c1C(=O)c1ccc(Cl)cc1	15%	0%	-2.2%	-47%	0%	0%	1%	3.3	0.9	2.9
Nc1scc(CN2CCN(c3ccc(F)c(F)c3)CC2)c1C(=O)c1ccc(Cl)cc1	-3.2%	-34%	-78%	-87%	0%	0%	1%	7.2	1.1	5.5
Nc1scc(CN2CCN(Cc3ccc(Cl)cc3)CC2)c1C(=O)c1ccc(Cl)cc1	-2.2%	4.2%	-43%	-82%	0%	1%	0%	4.5	1	3.7
Nc1scc(CN2CCN(c3ccncc3)CC2)c1C(=O)c1ccc(Cl)cc1	-4%	1.4%	-8.3%	-15%	1%	0%	2%	1.1	0.9	1.2
Nc1scc(CN2CCN(c3ccc(F)cc3F)CC2)c1C(=O)c1ccc(Cl)cc1	0%	-17%	-66%	-82%	1%	0%	0%	6.1	1	4.8
Nc1scc(CN2CCN(c3cc(F)cc(F)c3)CC2)c1C(=O)c1ccc(Cl)cc1	-13%	-5%	-66%	-79%	0%	0%	2%	6.2	1.1	4.8
Nc1scc(CN2CCN(c3cccc(C(F)(F)F)c3)CC2)c1C(=O)c1ccc(Cl)cc1	-8.2%	-30%	-72%	-80%	0%	3%	0%	5.3	1	4.3
Nc1scc(CN2CCN(c3ccc(Cl)cc3Cl)CC2)c1C(=O)c1ccc(Cl)cc1	2%	-11%	-54%	-74%	0%	0%	0%	4.4	1	3.7
Nc1scc(CN2CCN(c3ccccc3Cl)CC2)c1C(=O)c1ccc(Cl)cc1	-2.1%	2%	-5.2%	-18%	2%	1%	0%	1.2	0.9	1.4
Nc1scc(CN2CCN(c3ccc(Cl)c(C(F)(F)F)c3)CC2)c1C(=O)c1ccc(Cl)cc1	-2.5%	-12%	-47%	-60%	0%	0%	3%	5.7	1	4.5
Nc1scc(CN2CCN(c3cccc4ccccc34)CC2)c1C(=O)c1ccc(Cl)cc1	8.7%	0%	2.9%	-21%	1%	0%	0%	1.1	0.9	1.3
Nc1scc(CN2CCN(c3ccc(Cl)c(Cl)c3)CC2)c1C(=O)c1ccc(Cl)cc1	-1.2%	-13%	-60%	-62%	1%	0%	3%	4.6	1	3.8
